Consider 13 compounds from paper PMC2695546 (Psychopharmacology, 2009).

Data set [1] relates to capsaicin-sensitized mice. Briefly: Capsaicin-induced mechanical hypersensitivity. It is filed as in vivo, mouse.
Data set [2] concerns mice. Nature of the data set: Rotarod test. It is filed as in vivo, mouse. The conditions noted are these: for Effect on rotarod latency: 45 min after s.c., mg/kg: HP 0.06, HP-Met-I 64, HP-Met-II 0.25, (−)-sulpiride 100, HP-Met-III 128, PRE-084 64; for Effect of PRE-084 on the drug's effect in the rotarod test: PRE-084 64 mg/kg s.c., HP 0.125 mg/kg, HP-Met-II 1 mg/kg s.c. The gist of the method: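 Female CD-1 mice (25–30 g), housed at 21 ± 1°C on a 12-h light/dark cycle. Motor coordination was tested on an accelerating rotarod. Latency to fall was recorded before injection (time 0) and 45 min after s.c. dosing. PRE-084 was injected s.c. immediately before the other drug, at a separate site. Controls received an equal volume of vehicle.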
Background: The rotarod test checks motor coordination on a turning rod.

Data set [3] deals with σ1 receptor (Mus musculus, UniProt O55242). Nature of the data set: [3H]. In kind it is binding.
The mark [4] stands for this setting: from dose–response curves, s.c., capsaicin 1 µg i.pl., 0.5 g force.
Setting [5] is: naloxone 1 mg/kg s.c., morphine 0.25, HP 0.06, HP-Met-II 0.25, HP-Met-I 64 mg/kg s.c.
The mark [6] stands for this setting: read-out: IC50 (concentration of unlabeled drug that inhibited the specific binding of [3H](+)-pentazocine by 50%), mouse brain membranes P2 fraction, 5 nM [3H](+)-pentazocine, 240 min, 30°C, pH 8.

Where a name gives a salt, the structure may show the parent alone. Read-outs that look alike come from different tables or passages of the source.

For the compound `CCN1CCC[C@H]1CNC(=O)c1cc(S(N)(=O)=O)ccc1OC` [(−)-Sulpiride, (−)-sulpiride], in data set [1] (mouse, in vivo), the “ED50 (dose producing half of the maximal antiallodynic effect)” value is “Inactive^a”. Also, the “Effect on rotarod latency” value in data set [2] is recorded as “devoid of any effect”. Moreover, the IC50 in data set [3] is over 10 µM.

With `CN1CCN(CCc2ccc(Cl)c(Cl)c2)CC1.Cl.Cl` [BD-1063, 1-[2-(3,4-dichlorophenyl)ethyl]-4-methylpiperazine dihydrochloride], in data set [1] (mouse, in vivo), the “Effect of PRE-084 on the antiallodynic effect of the drug” value is “completely antagonized”.

Turning to `OC1(c2ccc(Cl)cc2)CCNCC1` [Haloperidol metabolite I, 4-(4-chlorophenyl)-4-hydroxypiperidine], the “Emax (maximum antiallodynic effect)” value in data set [1] (setting [4]) is 62.27 ± 6.99%. Besides, in data set [1] (mouse, in vivo), the “Effect of PRE-084 on the antiallodynic effect of the drug” value was “completely and dose-dependently prevented”; the “Effect of naloxone on the antiallodynic effect of the drug” value (“Effect of naloxone” for short) is given as “did not significantly modify”. In addition, in data set [2], the “Effect on rotarod latency” value is “no effect”. The IC50 in data set [3] came out at 0.254 ± 0.0184 µM.

Turning to `OC(CCCN1CCC(O)(c2ccc(Cl)cc2)CC1)c1ccc(F)cc1` (stereo not drawn) [Haloperidol metabolite II, 4-(4-chlorophenyl)-α-(4-fluorophenyl)-4-hydroxy-1-piperidinebutanol], the “Emax (maximum antiallodynic effect)” value in data set [1] (setting [4]) was 100%. Also, the “Effect of naloxone” value in data set [1] (setting [5]) is “did not significantly modify”. Also, the “Antiallodynic effect at higher doses” value in data set [1] (s.c., HP 0.125 mg/kg, HP-Met-II 1 mg/kg) came out at 100%. For the same compound, in data set [2], the “Effect on rotarod latency” value was “no effect” and the “Effect of PRE-084 on the drug's effect in the rotarod test” value is recorded as “not prevented”. The same compound came in with an IC50 in data set [3] of 0.0128 ± 0.00069 µM.

For the compound `O=C(O)CCC(=O)c1ccc(F)cc1` [Haloperidol metabolite III, p-fluorobenzoylpropionic acid], the “Effect on rotarod latency” value in data set [2] was “devoid of any effect”. For the same compound, the IC50 in data set [3] (setting [6]) is over 10 µM.

As for `O=C(CCCN1CCC(O)(c2ccc(Cl)cc2)CC1)c1ccc(F)cc1` [Haloperidol, haloperidol], in data set [1] (mouse, in vivo), the “Antiallodynic effect at higher doses” value came out at 100%, the “Effect of PRE-084 on the antiallodynic effect of the drug” value was “dose-dependent reversion” and the “Effect of naloxone” value was “did not significantly modify”. The “Emax (maximum antiallodynic effect)” value in data set [1] (mouse, in vivo, sc) amounted to 100%. Besides, in data set [2], the “Effect on rotarod latency” value is “no effect” and the “Effect of PRE-084 on the drug's effect in the rotarod test” value is recorded as “not prevented”.

For `Cl.O=C(OCCN1CCOCC1)C1(c2ccccc2)CCCCC1` [PRE-084, 2-(4-morpholinethyl)1-phenylcyclohexanecarboxylate) hydrochloride], in data set [3] (setting [6]), the IC50 amounted to 0.171 ± 0.0184 µM.

In the case of `Cl.O=C(OCCN1CCOCC1)C1(c2ccccc2)CCCCC1` [PRE-084], the “Effect on rotarod latency” value in data set [2] is “devoid of any effect”.

Consider `COc1cc(CNC(=O)CCCC/C=C/C(C)C)ccc1O` [capsaicin], for which the “Decrease in the EF50 value for inducing paw withdrawal in comparison to control mice” value in data set [1] (capsaicin 1 µg i.pl. vs DMSO-treated) is reported as 9.4 fold. Moreover, the “EF50 (force producing half the maximal reduction in paw withdrawal latency time)” value in data set [1] (capsaicin 1 µg i.pl., 15 min before stimulation, forces 0.05–8 g) stood at 0.30 ± 0.02 g.

As for `Clc1cccc(Cl)c1N=C1NCCN1` [clonidine], the IC50 in data set [3] is over 10 µM.

For the compound `NCC1(CC(=O)O)CCCCC1` [gabapentin], in data set [3], the IC50 is over 10 µM.

`CN1CC[C@]23c4c5ccc(O)c4O[C@H]2[C@@H](O)C=C[C@H]3[C@H]1C5` [morphine, morphine hydrochloride]: the “Effect of naloxone” value in data set [1] (setting [5]) was “reversed”.

Regarding `CS(=O)(=O)c1ccc(C2=C(c3ccccc3)C(=O)OC2)cc1` [rofecoxib], the IC50 in data set [3] was over 10 µM.
